Data reported in PubChem BioAssay AID623968 (The Scripps Research Institute Molecular Screening Center, 2012).
Active and inactive are the calls of the source.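 Rule for the calls: active = compounds cutting HCV replicon RNA in liver cells with IC50 no higher than 50000 nM; inactive = the rest.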

Tested on: Huh 7.5 HCV Rluc replicon, HCV RNA qRT-PCR, 72 h
Assay: effect on HCV RNA in replicon cells – RT-PCR, Huh 7.5 Rluc replicon cells, orthogonal assay for HCV NS3 helicase inhibitor project, late-stage follow-up (AID 623968)
In short: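 Assay system: Huh 7.5 human hepatoma cells carrying HCV Rluc replicon / Times: 72 h treatment at 37 °C / Technique: TaqMan qRT-PCR targeting HCV 5'UTR / Evaluation: IC50 from fitted curve of rRNA-normalized HCV RNA versus DMSO / Benchmarks: DMSO vehicle-treated cells as reference sample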

IC50	SMILES
5 µM	Cc1ccc2nc(-c3ccc4nc(-c5ccc(NC(=O)c6cc(C(F)(F)F)cc(C(F)(F)F)c6)cc5)sc4c3)sc2c1S(=O)(=O)O
> 25 µM (inactive)	Cc1ccc2nc(-c3ccc4nc(-c5ccc(NC(=O)c6cccc(Cl)c6)cc5)sc4c3)sc2c1S(=O)(=O)O
